These results are taken from ChEMBL document CHEMBL1932939, “Synthesis and cytotoxic evaluation of thiourea and N-bis-benzothiazole derivatives: a novel class of cytotoxic agents” (Bioorg Med Chem Lett, 2012).

pIC50: −log10 of the molar value.

Test [1] relates to U-937. Description: Cytotoxicity against human U937 cells after 48 hrs by MTT assay. The test is classed as functional, cell-based. In outline: (§1)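 IC50 is taken as the concentration that gives a 50% drop in cell number relative to control cultures grown without inhibitor. Etoposide serves as the standard positive-control drug.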
In general terms: Formazan colour is commonly taken as a measure of viable cells.

Test [2] relates to THP-1. In words: Cytotoxicity against human THP1 cells after 48 hrs by MTT assay. The test is classed as functional, cell-based. Conditions: THP-1, 48 h. In outline: as §1
Test [3] deals with B16-F10. In words: Cytotoxicity against mouse B16F10 cells after 48 hrs by MTT assay. The note with it: B16-F10, 48 h. It counts as functional, cell-based. In outline: as §1
For test [4], the system named is THP-1. Description: Ratio of IC50 for human U937 cells to IC50 for human THP1 cells after 48 hrs by MTT assay. The test is classed as functional.
For test [5], the system named is THP-1. In words: Ratio of IC50 for mouse B16F10 cells to IC50 for human THP1 cells after 48 hrs by MTT assay. It counts as functional.

For orientation: pIC50 means the negative decadic logarithm of the IC50, by convention in mol/L. Consider `CCOc1ccc2nc(Nc3nc4ccc(F)cc4s3)sc2c1`, for which the negative-log IC50 (pIC50) in test [1] (Homo sapiens, U-937, 48 h) was 4.58; in test [2] it was 4.41; in test [3] it was 4.48.

For `Fc1ccc(NC(=S)Nc2nc3ccc(F)cc3s2)cc1`, the pIC50 in test [1] (Homo sapiens, U-937, 48 h) is 4.79; in test [2] it was 4.46; in test [3], 4.32.

Take `Fc1ccc2nc(NC(=S)Nc3ccccc3)sc2c1`: the negative logarithm of the IC50 (pIC50) in test [1] (Homo sapiens, U-937, 48 h) is less than 4.30; in test [2], 4.33; in test [3] it was less than 4.30.

As to `CCOc1ccc2nc(Nc3nc4ccccc4s3)sc2c1`, the pIC50 is less than 4.30 in test [1] (Homo sapiens, U-937, 48 h); 4.43 in test [2]; less than 4.30 in test [3].

In the case of `Clc1ccc2nc(Nc3nc4ccccc4s3)sc2c1`, the pIC50 in test [1] (Homo sapiens, U-937, 48 h) was less than 4.30; in test [2], 4.34; in test [3], less than 4.30.

As to `Fc1ccc2nc(Nc3nc4ccc(F)cc4s3)sc2c1`, the pIC50 in test [1] (Homo sapiens, U-937, 48 h) is 4.56; in test [2], 4.76; in test [3], 4.32.

`Fc1ccc2nc(Nc3nc4ccc(Cl)cc4s3)sc2c1`: the pIC50 in test [1] (Homo sapiens, U-937, 48 h) is less than 4.30; in test [2] it was 4.39; in test [3] it was 4.38.

With `Cc1ccc2nc(Nc3nc4ccccc4s3)sc2c1`, the negative-log IC50 (pIC50) in test [1] (Homo sapiens, U-937, 48 h) was 4.31; in test [2], 4.47; in test [3] it was less than 4.30.

On to `Fc1ccc(NC(=S)Nc2nc3c(Cl)cccc3s2)cc1`, for which the pIC50 was less than 4.30 in test [1] (Homo sapiens, U-937, 48 h); less than 4.30 in test [2]; less than 4.30 in test [3].

On to `Cc1ccc2nc(NC(=S)Nc3ccc(F)cc3)sc2c1`, for which the pIC50 is less than 4.30 in test [1] (Homo sapiens, U-937, 48 h); 4.43 in test [2]; less than 4.30 in test [3].

Consider `Fc1ccc2nc(Nc3nc4ccccc4s3)sc2c1`, for which the pIC50 in test [1] (Homo sapiens, U-937, 48 h) is 4.39; in test [1] (u-937) it was 4.36; in test [2], less than 4.30; in test [3], less than 4.30.

As to `c1ccc2sc(Nc3nc4ccccc4s3)nc2c1`, the pIC50 in test [1] (Homo sapiens, U-937, 48 h) was 4.40; in test [2] it was 4.54; in test [3], less than 4.30.

As to `S=C(Nc1ccc(Cl)cc1)Nc1nc2ccccc2s1`, the pIC50 in test [1] (Homo sapiens, U-937, 48 h) was less than 4.30; in test [2] it was 4.41; in test [3] it was less than 4.30.

For `S=C(Nc1ccccc1)Nc1nc2ccccc2s1`, the pIC50 is less than 4.30 in test [1] (Homo sapiens, U-937, 48 h); 4.44 in test [2]; less than 4.30 in test [3].

Regarding `Cc1ccc2nc(Nc3nc4ccc(F)cc4s3)sc2c1`, the negative-log IC50 (pIC50) in test [1] (Homo sapiens, U-937, 48 h) was less than 4.30; in test [2], less than 4.30; in test [3], 4.53.

On to `CCOc1ccc2nc(NC(=S)Nc3ccccc3)sc2c1`, for which the pIC50 in test [1] (Homo sapiens, U-937, 48 h) was 4.42; in test [2], 4.36; in test [3] it was less than 4.30.

As for `Fc1ccc(NC(=S)Nc2nc3ccccc3s2)cc1`, the pIC50 in test [1] (Homo sapiens, U-937, 48 h) is 4.49; in test [2], 4.57; in test [3] it was less than 4.30.

Consider `Clc1cccc2sc(Nc3nc4ccccc4s3)nc12`, for which the pIC50 in test [1] (Homo sapiens, U-937, 48 h) is less than 4.30; in test [2] it was less than 4.30; in test [3], 4.53.

Regarding `CCOc1ccc2nc(NC(=S)Nc3ccc(F)cc3)sc2c1`, the negative-log IC50 (pIC50) is 4.55 in test [1] (Homo sapiens, U-937, 48 h); 4.40 in test [2]; less than 4.30 in test [3].

In test [3], `COc1cc([C@@H]2c3cc4c(cc3[C@@H](O[C@@H]3O[C@@H]5CO[C@@H](C)O[C@H]5[C@H](O)[C@H]3O)[C@H]3COC(=O)[C@H]23)OCO4)cc(OC)c1O` [ETOPOSIDE] gave a pIC50 of 4.73. For the same molecule, the “Ratio IC50” value in test [4] and in test [5] was 9 throughout.

Turning to `Cc1ccc2nc(NC(=S)Nc3ccccc3)sc2c1`, the pIC50 in test [1] (Homo sapiens, U-937, 48 h) is less than 4.30; in test [2], less than 4.30; in test [3], less than 4.30.

Take `Fc1ccc2nc(Nc3nc4c(Cl)cccc4s3)sc2c1`: the pIC50 is less than 4.30 in test [1] (Homo sapiens, U-937, 48 h); 4.44 in test [2]; less than 4.30 in test [3].

On to `S=C(Nc1ccccc1)Nc1nc2c(Cl)cccc2s1`, for which the pIC50 in test [1] (Homo sapiens, U-937, 48 h) is less than 4.30; in test [2], 4.50; in test [3], less than 4.30.

Consider `Fc1ccc2nc(NC(=S)Nc3ccc(Cl)cc3)sc2c1`, for which the pIC50 in test [1] (Homo sapiens, U-937, 48 h) is 4.73; in test [2] it was 4.51; in test [3], 4.32.
